From article PMC4407950 (Journal of Clinical Pharmacology, 2014)
Where two headings read alike, the source gives them in different places.

Experiments:
[1] = format: in vivo, human; conditions: for AUC(0–∞), ratio of geometric least-squares means (90% confidence interval) / C24, ratio of geometric least-squares means (90% confidence interval) / Cmax, ratio of geometric least-squares means (90% confidence interval) / reduction of plasma dolutegravir AUC(0–∞) / reduction of plasma dolutegravir C24 / reduction of plasma dolutegravir Cmax: fasted; for Tmax: human, plasma, oral, median (range)
How it was run: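 Healthy adults were randomized to 2 cohorts of 4 treatments: test compound 50 mg single dose fasted, then with calcium supplement (1,200 mg) or iron supplement (324 mg) fasted, with a ~30% fat meal, or 2 h before the supplement fasted. Washout was ≥7 days. K2EDTA plasma was sampled predose to 48 h. Noncompartmental parameters were log-transformed and fitted by mixed model, giving geometric LS mean ratios with 90% CI.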

Safety evaluation = format: in vivo, human; conditions: for subjects who experienced AEs: six subjects
How it was run: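 Subjects were housed from Day −1 to Day 3 of each crossover period. Each period included serum chemistry, hematology, urinalysis, vital signs and 12-lead ECG. Adverse events were monitored through the treatment phase and at follow-up 7–14 days after the last dose.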

[2] = cited from earlier work
[3] = in the absence of added supplement; cited from earlier work
[4] = Dolutegravir 2 h prior + CC, fasted vs. dolutegravir alone
[5] = Dolutegravir 2 h prior + FF, fasted vs. dolutegravir alone
[6] = Dolutegravir + CC, fasted vs. dolutegravir alone
[7] = Dolutegravir + CC, fed vs. dolutegravir + CC
[8] = Dolutegravir + CC, fed vs. dolutegravir alone
[9] = Dolutegravir + FF, fasted vs. dolutegravir alone
[10] = Dolutegravir + FF, fed vs. dolutegravir + FF
[11] = Dolutegravir + FF, fed vs. dolutegravir alone
[12] = co-administered with calcium carbonate 1,200 mg
[13] = co-administered with ferrous fumarate 324 mg
[14] = Maalox 2 hours after dolutegravir administration
[15] = concurrent administration of Maximum Strength Maalox, fasted

- AUC(0–∞), ratio of geometric least-squares means (90% confidence interval) [1, 4]: 0.94 (0.72, 1.23)
- C24, ratio of geometric least-squares means (90% confidence interval) [1, 4]: 0.90 (0.68, 1.19)
- Cmax, ratio of geometric least-squares means (90% confidence interval) [1, 4]: 1.00 (0.78, 1.29)
- AUC(0–∞), ratio of geometric least-squares means (90% confidence interval) [1, 5]: 0.95 (0.77, 1.15)
- C24, ratio of geometric least-squares means (90% confidence interval) [1, 5]: 0.92 (0.74, 1.13)
- Cmax, ratio of geometric least-squares means (90% confidence interval) [1, 5]: 0.99 (0.81, 1.21)
- AUC(0–∞), ratio of geometric least-squares means (90% confidence interval) [1, 6]: 0.61 (0.47, 0.80)
- C24, ratio of geometric least-squares means (90% confidence interval) [1, 6]: 0.61 (0.47, 0.80)
- Cmax, ratio of geometric least-squares means (90% confidence interval) [1, 6]: 0.63 (0.50, 0.81)
- AUC(0–∞), ratio of geometric least-squares means (90% confidence interval) [1, 7]: 1.78 (1.36, 2.33)
- C24, ratio of geometric least-squares means (90% confidence interval) [1, 7]: 1.76 (1.33, 2.33)
- Cmax, ratio of geometric least-squares means (90% confidence interval) [1, 7]: 1.70 (1.32, 2.18)
- AUC(0–∞), ratio of geometric least-squares means (90% confidence interval) [1, 8]: 1.09 (0.84, 1.43)
- C24, ratio of geometric least-squares means (90% confidence interval) [1, 8]: 1.08 (0.81, 1.42)
- Cmax, ratio of geometric least-squares means (90% confidence interval) [1, 8]: 1.07 (0.83, 1.38)
- AUC(0–∞), ratio of geometric least-squares means (90% confidence interval) [1, 9]: 0.46 (0.38, 0.56)
- C24, ratio of geometric least-squares means (90% confidence interval) [1, 9]: 0.44 (0.36, 0.54)
- Cmax, ratio of geometric least-squares means (90% confidence interval) [1, 9]: 0.43 (0.35, 0.52)
- AUC(0–∞), ratio of geometric least-squares means (90% confidence interval) [1, 10]: 2.14 (1.76, 2.61)
- C24, ratio of geometric least-squares means (90% confidence interval) [1, 10]: 2.28 (1.85, 2.81)
- Cmax, ratio of geometric least-squares means (90% confidence interval) [1, 10]: 2.41 (1.97, 2.94)
- AUC(0–∞), ratio of geometric least-squares means (90% confidence interval) [1, 11]: 0.98 (0.81, 1.20)
- C24, ratio of geometric least-squares means (90% confidence interval) [1, 11]: 1.00 (0.81, 1.23)
- Cmax, ratio of geometric least-squares means (90% confidence interval) [1, 11]: 1.03 (0.84, 1.26)
- reduction of plasma dolutegravir AUC(0–∞) [1, 12]: 39%
- reduction of plasma dolutegravir C24 [1, 12]: 39%
- reduction of plasma dolutegravir Cmax [1, 12]: 37%
- reduction of plasma dolutegravir AUC(0–∞) [1, 13]: 54%
- reduction of plasma dolutegravir C24 [1, 13]: 56%
- reduction of plasma dolutegravir Cmax [1, 13]: 57%
- plasma exposures, dose separation ([1]; dolutegravir fasted 2 hours prior to calcium carbonate or ferrous fumarate): counteracted the effect
- plasma exposures, co-administration with supplement and a meal ([1]; dolutegravir with calcium carbonate or ferrous fumarate, fed (moderate-fat meal)): counteracted the effect
- Tmax ([1]; dolutegravir 50 mg + calcium carbonate 1,200 mg, fed (moderate-fat meal), n = 11): 3 h
- Tmax ([1]; dolutegravir 50 mg + ferrous fumarate 324 mg, fed (moderate-fat meal), n = 10): 3.5 h
- increase of dolutegravir AUC by a moderate-fat meal ([1]; in the presence of calcium carbonate): 78%
- increase of dolutegravir AUC by a moderate-fat meal ([1]; in the presence of ferrous fumarate): 114%
- effect of co-administration on tmax of dolutegravir ([1]; with calcium carbonate or ferrous fumarate): no effect
SMILES: C[C@@H]1CCO[C@H]2Cn3cc(C(=O)NCc4ccc(F)cc4F)c(=O)c(O)c3C(=O)N12 [Dolutegravir]
- subjects who experienced AEs (Safety evaluation; Cohort 1 (calcium carbonate)): 50%
- subjects who experienced AEs (Safety evaluation; Cohort 2 (ferrous fumarate)): 50%
- severity of all adverse events (Safety evaluation; both cohorts): Grade 1
- changes in mean or median hematology or clinical chemistry values (Safety evaluation; human, in vivo): No consistent, treatment-related, or clinically significant changes
- changes in vital signs or ECGs (Safety evaluation; human, in vivo): No clinically significant changes
- decrease of dolutegravir mean AUC [2, 14]: 26%
- decrease of dolutegravir mean C24 [2, 14]: 30%
- decrease of dolutegravir mean Cmax [2, 14]: 18%
- effect of omeprazole on dolutegravir exposure ([2]; clinical study in humans): no effect
- decrease of dolutegravir mean AUC [2, 15]: 74%
- decrease of dolutegravir mean C24 [2, 15]: 74%
- decrease of dolutegravir mean Cmax [2, 15]: 72%
- increase of dolutegravir AUC by a moderate-fat meal [3]: 41%
